From paper PMC6082709 (Nature medicine, 2018)
“Also recorded” adds a separate entry of the source.

How the values were obtained:
AML cell lines [1] = test: CellTiter-Glo cell viability across the cell line panel; assay type: cell-based, human; conditions: for sensitivity of the Val-boroPro-sensitive AML cell lines to the compound: cell viability relative to DMSO; for sensitivity of the Val-boroPro-sensitive AML cell lines to the compound / reduction in cell viability: 48 h
THP-1 or MV4;11 cells = test: LDH release with Val-boroPro plus bortezomib; assay type: cell-based, human; conditions: bortezomib 100 nM with Val-boroPro 2 μM, 6 h
[2] = test system: caspase-1 knockout OCI-AML2, MV4;11 and THP-1 cells; test: Cell viability of caspase-1 knockout cells; assay type: cell-based, human
AML cell lines [3] = conditions: cited from earlier work
HEK 293T cells = test: CellTiter-Glo cell viability assay; assay type: cell-based, human; conditions: HEK293T
[4] = test system: primary human cancer AML-10; test: AML-10 patient-derived xenograft; assay type: in vivo, mouse; conditions: 2 mg/kg, PDX model
K562 cells = test: CellTiter-Glo cell viability assay; assay type: cell-based, human
[5] = test system: primary human cord blood CD34+ cells; test: CellTiter-Glo cell viability assay; assay type: cell-based; conditions: 6 μM, 24 h, Cell Titer Glo
Summary of the method: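 Human cord blood cells were thawed in IMDM/15% FBS with DNase1 (1 mg/mL). Culture medium was IMDM/10% FBS with TPO, SCF and G-CSF (each 100 ng/mL). Cells were assayed immediately after thawing at 2000 cells/well with pintool compound addition, incubated 22 h at 37 °C, and read by CellTiter-Glo luminescence after 2 min shaking and 10 min at room temperature.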

[6] = test system: CASP1−/− MV4;11 leukemia cells; test: Disseminated CASP1−/− MV4; assay type: in vivo, mouse; conditions: 20 μg i.p. once daily, 5 days a week, 3 weeks
Summary of the method: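 NSG mice (female, 7 weeks, 200 cGy irradiated) received 1 million luciferase-expressing CASP1−/− MV4;11 cells by tail vein. On day 5 they were randomized (n=9/group) and dosed i.p. with 100 μL vehicle (1 mM HCl in PBS, pH 7.4) or 20 μg/100 μL once daily, 5 days/week. Dosing stopped after 3 weeks. Burden was tracked by bioluminescence; survival to moribund state used all 9 animals.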

MV4;11 leukemia cells = test: Disseminated MV4; assay type: in vivo, mouse; conditions: 20 μg i.p. once daily, 5 days a week for 4 weeks; log-rank test
Summary of the method: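 Luciferase-expressing MV4;11 cells (1 million, neomycin-selected) were injected into the tail vein of 200 cGy-irradiated 7-week female NSG mice. From day 5, randomized mice (n=9/group) got 100 μL i.p. vehicle (1 mM HCl in PBS, pH 7.4) or 20 μg/100 μL once daily, 5 days/week for 4 weeks. BLI tracked burden. Survival ran from inoculation to moribund state (6/group), analysed by log-rank test.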

non-AML cell lines = test: CellTiter-Glo cell viability across the cell line panel; assay type: cell-based, human
Summary of the method: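 Cells were dispensed at 2000 cells/well in 25 μL of medium, and compound was added by pintool. MV4;11 and RS4;11 were incubated 22 h and all other lines 46 h, at 37 °C. Plates were equilibrated to room temperature, then CellTiter-Glo was added, with 2 min orbital shaking and 10 min at room temperature. Luminescence is expressed relative to DMSO as mean ± SEM of three biological replicates.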

[7] = test system: NLRP1−/− THP-1 and MV4;11 cells; test: LDH release / GSDMD cleavage in NLRP1 knockout cells; assay type: cell-based, human
G-CSF and Cxcl1 = conditions: mice; cited from earlier work
primary T-ALL samples = test: Primary cancer cell assay; assay type: cell-based, human; conditions: 20 µM, FACS
Summary of the method: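 Bone marrow aspirates were strained, Ficoll-separated and ACK-lysed, then frozen; AML samples 1–4 were first passaged in NSG mice. Cells were thawed in IMDM/15% FBS with DNase1 and cultured with 2-mercaptoethanol, G-CSF, SCF, IL-3 and FLT3-ligand. One day later, 100,000 cells/well were treated in triplicate with 20 μM or DMSO for 40 h at 37 °C. Death was scored by flow cytometry (anti-human/anti-mouse CD45, PI or DAPI).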

[8] = cited from earlier work
primary AML cells = test: Primary cancer cell assay; assay type: cell-based, human; conditions: 20 µM, 48 h, FACS
G-CSF = conditions: healthy volunteers and cancer patients; cited from earlier work
[9] = Evaluation in wild-type C57BL/6J mice; assay type: in vivo, mouse; conditions: 20 μg i.p.
Summary of the method: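 Female C57BL/6J mice (7 weeks) received vehicle (1 mM HCl/PBS) or 20 μg either once (n=5/group, harvested at 6 h or 24 h) or once daily, 5 days/week for two weeks (10 doses, n=4, harvested 24 h after the last dose). Blood was analysed for complete blood count and blood chemistry.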

[10] = test system: HEK 293T cells stably expressing hCASP1 and hGSDMD transfected with CARD8; test: LDH release from transfected HEK 293T cells; assay type: cell-based, human; conditions: 2 μM, 24 h; CARD8 but not NLRP1 or S297A CARD8
Summary of the method: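 HEK 293T cells stably expressed human caspase-1 (hygromycin-selected) and gasdermin D (puromycin-selected) after lentiviral transduction. They were seeded at 0.5 × 10^6/well in DMEM/10% FBS one day before Fugene HD transfection, with total DNA brought to 2 μg with RFP vector; RFP vector alone served as mock. After 24 h, cells got DMSO or 2 μM for a further 24 h. Supernatant LDH was measured (mean ± SEM, three experiments).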

Tolerability in MV4 = assay type: in vivo, mouse; conditions: NSG mice, 20 μg i.p., treatment day 23
Summary of the method: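 Disseminated MV4;11-Luc NSG model: mice were dosed i.p. with 100 μL vehicle (1 mM HCl/PBS) or 20 μg/100 μL daily, 5 days/week, and weighed daily. After 23 days of dosing, peripheral blood was taken from 3 mice per group, chosen by high, median and low BLI flux. It was analysed for complete blood counts and blood chemistry. Femur, spleen, lung and liver sections were H&E-stained.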

sensitive AML cell lines = test: Immunoblotting of GSDMD and PARP cleavage; assay type: cell-based, human; conditions: 24 h
[11] = test system: CARD8−/− THP-1, MV4;11 and OCI-AML2 cells; test: LDH release / GSDMD cleavage in CARD8 knockout cells; assay type: cell-based, human; conditions: 2 μM; 24 h OCI-AML2 and MV4;11, 48 h THP-1
primary B-ALL = test: Primary cancer cell assay; assay type: cell-based, human; conditions: 20 µM, 48 h, FACS

Compound: N[C@@H](CC(=O)N1CCn2c(nnc2C(F)(F)F)C1)Cc1cc(F)c(F)cc1F [sitagliptin]
- sensitivity of the Val-boroPro-sensitive AML cell lines to the compound (AML cell lines [1]): not sensitive

Compound: CC(C)C[C@H](NC(=O)[C@H](Cc1ccccc1)NC(=O)c1cnccn1)B(O)O [bortezomib]
- effect on activation of CARD8 by Val-boroPro (LDH release) (THP-1 or MV4;11 cells): blocks

Compound: CC[C@@H](C)[C@H](N)C(=O)N1Cc2ccccc2C1 [L-allo-Ile-isoindoline]
- sensitivity of the Val-boroPro-sensitive AML cell lines to the compound (AML cell lines [1]): sensitive
- sensitivity of caspase-1 knockout cells [2]: resistant

Compound: N#C[C@@H]1CCCN1C(=O)CNC12CC3CC(CC(O)(C3)C1)C2 [vildagliptin]
- anti-AML cytotoxicity on its own (AML cell lines [3]): did not exhibit any anti-AML cytotoxicity

Compound: CC(C)[C@H](N)C(=O)N1CCC[C@H]1B(O)O [Val-boroPro]
- cell death after 5 days of treatment (HEK 293T cells): no cell death
- weight loss associated with leukemia progression [4]: slowed weight loss
- cell death after 5 days of treatment (K562 cells): no cell death
- cell death in primary CD34+ human cord blood cells [5]: sensitive
- efficacy against CASP1−/− MV4;11 cells in vivo (bioluminescence, survival) [6]: absolutely no efficacy; also recorded: not statistically different
- reduction in cell viability (AML cell lines [1]; KG1, THP-1 and NOMO-1): 40–65%
- reduction in cell viability (AML cell lines [1]; MV4;11, OCI-AML2, SET-2, RS4;11 and MOLM-13): > 80%
- IC50 (AML cell lines [1]; Homo sapiens, read-out: IC50 values in sensitive AML cell lines): 6 to 206 nM
- time in which cells died (AML cell lines [1]; MV4;11 and OCI-AML2 cells): 1 to 2 days
- compound treatment required to achieve maximal cell killing (AML cell lines [1]; THP-1 and NOMO-1 cells): 5 days
- median extension in survival (MV4;11 leukemia cells): 24.5 days
- activity against non-AML cell lines tested (non-AML cell lines): no activity
- pyroptosis in NLRP1−/− cells [7]: induced pyroptosis
- serum protein levels of several cytokines, including G-CSF and Cxcl1 (G-CSF and Cxcl1): increases
- cell death in primary T-ALL samples (primary T-ALL samples): completely resistant
- maximum tolerated dose in humans [8]: without reaching a maximum tolerated dose
- serum concentrations reached in humans [8]: > 100 nM
- cell death in primary AML samples (primary AML cells): sensitive
- levels of a number of cytokines, including G-CSF (G-CSF): elevated
- effects on peripheral blood counts or body weight [9]: no significant effects
- cytotoxicity in CARD8-expressing HEK 293T cells [10]: sensitive
- effects on peripheral blood cell counts, serum chemistry, body weight (Tolerability in MV4): no significant effects
- cleavage of gasdermin D (GSDMD), not PARP (sensitive AML cell lines): induced cleavage
- sensitivity of CARD8−/− cells (GSDMD cleavage, cell death) [11]: completely resistant
- sensitivity of caspase-1 knockout cells [2]: resistant
- cell death in primary B-ALL (primary B-ALL): sensitive
